Assay results: ChEMBL document CHEMBL5608231, “Lysineless HiBiT and NanoLuc Tagging Systems as Alternative Tools for Monitoring Targeted Protein Degradation” (ACS Med Chem Lett, 2024)
The source made the active and inactive calls. The calls are words filed in the database; no cut-off is given here. Residues, ends and D or L forms follow the SMILES beside them.

Tests used:
[1] = Binding affinity to His-tagged LgBiT (unknown origin) incubated for 30 mins measured after subtracting LgBiT signal in presence of PBS by Nano-Glo luciferase based luminescence analysis; set-up: species or system Homo sapiens
Method in brief: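 Incubated 30 min, then Nano-Glo substrate was added and luminescence read. The LgBiT-only (PBS) baseline was subtracted before the three-parameter agonist fit.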

Homo sapiens [2] = species on record: Homo sapiens; experiment: Binding affinity to His-tagged LgBiT (unknown origin) assessed as on-rate constant protein immobilized on chip surface with surface density of 3000 pg/mm2 by grating-coupled interferometry
Method in brief: (§1)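 His-LgBiT, purified in-house from E. coli BL21(DE3), captured at 50 µg/mL in PBS on a Ni-charged PCP-NTA chip. Two flow channels reached 3000 and 1000 pg/mm2. Kinetics were run in 0.01 M HEPES, 0.15 M NaCl, 0.05% P20, pH 7.4. kon and koff came from a global association-then-dissociation fit.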

Homo sapiens [3] = species on record: Homo sapiens; experiment: Binding affinity to His-tagged LgBiT (unknown origin) assessed as off-rate constant protein immobilized on chip surface with surface density of 3000 pg/mm2 by grating-coupled interferometry; method in brief: as §1
Homo sapiens [4] = species on record: Homo sapiens; experiment: Binding affinity to His-tagged LgBiT (unknown origin) assessed as on-rate constant protein immobilized on chip surface with surface density of 1000 pg/mm2 by grating-coupled interferometry; method in brief: as §1
Homo sapiens [5] = species on record: Homo sapiens; experiment: Binding affinity to His-tagged LgBiT (unknown origin) assessed as off-rate constant protein immobilized on chip surface with surface density of 1000 pg/mm2 by grating-coupled interferometry; method in brief: as §1
[6] = Binding affinity to His-tagged LgBiT (unknown origin) incubated for 30 mins by Nano-Glo luciferase based luminescence analysis; set-up: species or system Homo sapiens
Method in brief: (§2)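 Equilibrated 30 min at room temperature, then Nano-Glo substrate was added and luminescence read. EC50 from a three-parameter agonist fit; at least 3 technical replicates.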

[7] = Binding affinity to LgBiT (unknown origin) incubated for 30 mins by Nano-Glo luciferase based luminescence analysis; set-up: species or system Homo sapiens; method in brief: as §2
[8] = Binding affinity to His-tagged LgBiT (unknown origin) immobilized on chip surface with surface density of 3000 pg/mm2 by grating-coupled interferometry; set-up: species or system Homo sapiens; method in brief: as §1
[9] = Binding affinity to His-tagged LgBiT (unknown origin) immobilized on chip surface with surface density of 1000 pg/mm2 by grating-coupled interferometry; set-up: species or system Homo sapiens; method in brief: as §1
[10] = molecular target: T1, von Hippel-Lindau disease tumor suppressor/Receptor-interacting serine/threonine-protein kinase 1 (Homo sapiens, UniProt Q13546+P40337); experiment: PROTAC activity at VHL/wild type nLuc-fused N-terminal RIPK1 kinase domain (unknown origin) expressed in HEK293T cells assessed as induction of protein degradation measured after 24 hrs in presence of furimazine substrate by Nano-Glo luciferase based luminescence analysis; assay type: cell-based
Method in brief: (§3)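 HEK293T cells transiently transfected with nLuc (WT or K0)-RIPK1 kinase domain (1-324) through a 24-residue linker, expressed 24–36 h. Replated at 20,000 cells/well in Opti-MEM with 4% FBS. Treated 24 h with 1.6–1,000 nM (5-fold, 1% DMSO). Medium removed, Nano-Glo substrate 1:100 in PBS added, live-cell luminescence read. Three-parameter inhibitor fit; at least two biological batches.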
Target sequence in this assay (Q13546 whole entry, the tested form may be a part): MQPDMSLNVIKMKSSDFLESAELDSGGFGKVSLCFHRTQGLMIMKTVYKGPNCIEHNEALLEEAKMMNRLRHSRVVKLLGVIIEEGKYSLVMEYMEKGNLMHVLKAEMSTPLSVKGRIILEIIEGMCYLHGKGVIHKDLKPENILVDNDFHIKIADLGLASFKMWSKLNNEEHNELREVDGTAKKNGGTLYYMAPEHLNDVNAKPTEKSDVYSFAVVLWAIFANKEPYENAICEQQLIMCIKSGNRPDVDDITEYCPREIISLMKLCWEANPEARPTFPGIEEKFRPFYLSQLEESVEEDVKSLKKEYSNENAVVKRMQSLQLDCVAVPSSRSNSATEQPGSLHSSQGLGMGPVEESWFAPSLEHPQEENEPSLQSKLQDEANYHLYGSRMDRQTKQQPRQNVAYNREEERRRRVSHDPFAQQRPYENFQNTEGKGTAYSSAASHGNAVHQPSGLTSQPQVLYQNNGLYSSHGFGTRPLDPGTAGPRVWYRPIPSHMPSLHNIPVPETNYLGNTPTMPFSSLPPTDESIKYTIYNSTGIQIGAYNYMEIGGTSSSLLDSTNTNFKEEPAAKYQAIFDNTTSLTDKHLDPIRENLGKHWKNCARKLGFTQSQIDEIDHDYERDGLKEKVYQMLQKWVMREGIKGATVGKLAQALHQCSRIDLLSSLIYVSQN
Target sequence in this assay (P40337 whole entry, the tested form may be a part): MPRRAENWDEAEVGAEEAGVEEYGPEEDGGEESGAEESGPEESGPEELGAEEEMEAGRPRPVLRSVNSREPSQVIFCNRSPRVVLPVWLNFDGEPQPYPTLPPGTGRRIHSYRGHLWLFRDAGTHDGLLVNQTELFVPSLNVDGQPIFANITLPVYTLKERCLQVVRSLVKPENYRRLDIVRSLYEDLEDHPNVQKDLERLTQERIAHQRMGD

[11] = molecular target: T1, von Hippel-Lindau disease tumor suppressor/Receptor-interacting serine/threonine-protein kinase 1; experiment: PROTAC activity at VHL/nLucK0-fused N-terminal RIPK1 kinase domain (unknown origin) expressed in HEK293T cells assessed as induction of protein degradation measured after 24 hrs in presence of furimazine substrate by Nano-Glo luciferase based luminescence analysis; assay type: cell-based; method in brief: as §3
Target sequence in this assay (Q13546 whole entry, the tested form may be a part): as the sequence (Q13546 whole entry, the tested form may be a part) above
Target sequence in this assay (P40337 whole entry, the tested form may be a part): as the sequence (P40337 whole entry, the tested form may be a part) above

[12] = molecular target: T1, von Hippel-Lindau disease tumor suppressor/Receptor-interacting serine/threonine-protein kinase 1; experiment: PROTAC activity at VHL/wild type nLuc-fused N-terminal RIPK1 kinase domain (unknown origin) expressed in HEK293T cells assessed as induction of protein degradation measured after 24 hrs in presence of furimazine substrate by Nano-Glo luciferase based luminescence analysis relative to control; assay type: cell-based; method in brief: as §3
Target sequence in this assay (P40337 whole entry, looked up, the tested form may be a part): as the sequence (P40337 whole entry, the tested form may be a part) above
Target sequence in this assay (Q13546 whole entry, looked up, the tested form may be a part): as the sequence (Q13546 whole entry, the tested form may be a part) above

[13] = molecular target: T1, von Hippel-Lindau disease tumor suppressor/Receptor-interacting serine/threonine-protein kinase 1; experiment: PROTAC activity at VHL/wild type nLuc-fused N-terminal RIPK1 kinase domain (unknown origin) expressed in HEK293T cells assessed as induction of protein degradation at 1.6 to 1000 nM measured after 24 hrs by immunoblot analysis; assay type: cell-based; details: dose 1.6-1000 nM
Method in brief: (§4)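 HEK293T cells transfected with nLuc (WT or K0)-RIPK1 kinase domain, plated in 12-well plates and treated 24 h. Lysed in RIPA with protease/phosphatase inhibitors and benzonase. 20 µg protein run on SDS-PAGE and transferred to PVDF. Probed overnight at 4 °C with anti-RIPK1 (1:1000) and β-actin (1:4000), then HRP secondary and ECL.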
Target sequence in this assay (P40337 whole entry, looked up, the tested form may be a part): as the sequence (P40337 whole entry, the tested form may be a part) above
Target sequence in this assay (Q13546 whole entry, looked up, the tested form may be a part): as the sequence (Q13546 whole entry, the tested form may be a part) above

[14] = molecular target: T1, von Hippel-Lindau disease tumor suppressor/Receptor-interacting serine/threonine-protein kinase 1; experiment: PROTAC activity at VHL/nLucK0-fused N-terminal RIPK1 kinase domain (unknown origin) expressed in HEK293T cells assessed as induction of protein degradation at 1.6 to 1000 nM measured after 24 hrs by immunoblot analysis; assay type: cell-based; details: dose 1.6-1000 nM; method in brief: as §4
Target sequence in this assay (P40337 whole entry, looked up, the tested form may be a part): as the sequence (P40337 whole entry, the tested form may be a part) above
Target sequence in this assay (Q13546 whole entry, looked up, the tested form may be a part): as the sequence (Q13546 whole entry, the tested form may be a part) above

Row | Compound | EC50 [1] [nM] | K (Homo sapiens [2]) | K (Homo sapiens [3]) | K (Homo sapiens [4]) | K (Homo sapiens [5]) | other results
1 | CC[C@H](C)[C@H](NC(=O)[C@H](CCCCN)NC(=O)[C@H](CCCCN)NC(=O)[C@H](Cc1ccccc1)NC(=O)[C@H](CC(C)C)NC(=O)[C@H](CCCNC(=N)N)NC(=O)[C@H](Cc1c[nH]c2ccccc12)NC(=O)CNC(=O)[C@H](CO)NC(=O)[C@@H](N)C(C)C)C(=O)N[C@@H](CO)C(=O)O | 24 | 3 10^5/M/s | 1.4 10^-3/s | 7.5 10^5/M/s | 1.3 10^-3/s | –
2 | CC[C@H](C)[C@H](NC(=O)[C@H](CCCNC(=N)N)NC(=O)[C@H](CCCNC(=N)N)NC(=O)[C@H](Cc1ccccc1)NC(=O)[C@H](CC(C)C)NC(=O)[C@H](CCCNC(=N)N)NC(=O)[C@H](Cc1c[nH]c2ccccc12)NC(=O)CNC(=O)[C@H](CO)NC(=O)[C@@H](N)C(C)C)C(=O)N[C@@H](CO)C(=O)O (H-VSGWRLFRRIS-OH) | 16 | 3.6 10^5/M/s | 6.7 10^-3/s | 7.7 10^5/M/s | 5 10^-4/s | EC50 [6]: 8.7 nM; EC50 [7]: 6.2 nM; Kd [8]: 1.8 nM; Kd [9]: 0.7 nM
3 | Cc1ncsc1-c1ccc([C@H](C)NC(=O)[C@H]2C[C@H](O)CN2C(=O)[C@@H](NC(=O)CCCCCCCCCCC(=O)NCCCn2cc(-c3ccc4c(c3)CCN4C(=O)Cc3cccc(OC(F)(F)F)c3)c3c(N)ncnc32)C(C)(C)C)cc1 | – | – | – | – | – | DC50 [10]: Not Active; DC50 [11]: Not Active
4 | Cc1ncsc1-c1ccc([C@H](C)NC(=O)[C@@H]2C[C@@H](O)CN2C(=O)[C@@H](NC(=O)CCCCCCCCCCC(=O)NCCCn2cc(-c3ccc4c(c3)CCN4C(=O)Cc3cccc(OC(F)(F)F)c3)c3c(N)ncnc32)C(C)(C)C)cc1 | – | – | – | – | – | %max [12]: 91.5%; Activity [13]: Active; Activity [14]: Active
